Laboratory results taken from ChEMBL document CHEMBL3232844, “Synthesis and structure activity relationships of schweinfurthin indoles” (2014).

Experiments:
Format in all cases: functional
CCRF-CEM = assay: Cytotoxicity against human CCRF-CEM cells
[1] = Cytotoxicity against human OVCAR3 cells
Procedure, shortened: (§1)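 Tested in a 60-cell-line human tumor panel screen; the read-out is growth inhibition, reported as GI50 for each cell line.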

K562 = assay: Cytotoxicity against human K562 cells; procedure, shortened: as §1
SK-OV-3 = assay: Cytotoxicity against human SKOV3 cells; procedure, shortened: as §1
MCF7 = assay: Cytotoxicity against human MCF7 cells; procedure, shortened: as §1
SR = assay: Cytotoxicity against human SR cells
Procedure, shortened: (§2)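 Cell line run as part of the 60-cell-line screening panel; growth inhibition was reported as a GI50 for each line.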

RXF 393 = assay: Cytotoxicity against human RXF393 cells; procedure, shortened: as §1
SK-MEL-2 = assay: Cytotoxicity against human SK-MEL-2 cells; procedure, shortened: as §1
BT-549 = assay: Cytotoxicity against human BT549 cells; procedure, shortened: as §1
MDA-MB-231 = assay: Cytotoxicity against human MDA-MB-231 cells; procedure, shortened: as §1
NCI-H226 = assay: Cytotoxicity against human NCI-H226 cells; procedure, shortened: as §1
T47D = assay: Cytotoxicity against human T47D cells; procedure, shortened: as §2
MOLT-4 = assay: Cytotoxicity against human MOLT4 cells; procedure, shortened: as §1
[2] = Cytotoxicity against human OVCAR8 cells; procedure, shortened: as §1
[3] = Cytotoxicity against human EKVX cells; procedure, shortened: as §1
[4] = Cytotoxicity against human OVCAR5 cells; procedure, shortened: as §1
[5] = Cytotoxicity against human NCI-ADR-RES cells; procedure, shortened: as §1
NCI-H460 = assay: Cytotoxicity against human NCI-H460 cells; procedure, shortened: as §1
HL-60(TB) = assay: Cytotoxicity against human HL-60(TB) cells
Procedure, shortened: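 Tested within the NCI 60-cell-line screen, with GI50 as the read-out. Values are the average of two independent experiments. The lowest concentration tested was 10 nM.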

HT-29 = assay: Cytotoxicity against human HT-29 cells; procedure, shortened: as §1
NCI-H23 = assay: Cytotoxicity against human NCI-H23 cells; procedure, shortened: as §1
[6] = Cytotoxicity against human UO31 cells; procedure, shortened: as §2
NCI-H322M = assay: Cytotoxicity against human NCI-H322M cells; procedure, shortened: as §1
PC-3 = assay: Cytotoxicity against human PC3 cells; procedure, shortened: as §1
A498 = assay: Cytotoxicity against human A498 cells; procedure, shortened: as §1
SF-295 = assay: Cytotoxicity against human SF295 cells; procedure, shortened: as §1
786-0 = assay: Cytotoxicity against human 786-0 cells; procedure, shortened: as §1
SF-539 = assay: Cytotoxicity against human SF539 cells; procedure, shortened: as §1
U-251 = assay: Cytotoxicity against human U251 cells; procedure, shortened: as §2
SF-268 = assay: Cytotoxicity against human SF268 cells; procedure, shortened: as §1
ACHN = assay: Cytotoxicity against human ACHN cells; procedure, shortened: as §1
[7] = Cytotoxicity against human UACC257 cells; procedure, shortened: as §2
SNB-75 = assay: Cytotoxicity against human SNB75 cells; procedure, shortened: as §2
HCC 2998 = assay: Cytotoxicity against human HCC2998 cells; procedure, shortened: as §1
MDA-MB-468 = assay: Cytotoxicity against human MDA-MB-468 cells; procedure, shortened: as §1
SK-MEL-5 = assay: Cytotoxicity against human SK-MEL-5 cells; procedure, shortened: as §1
SNB-19 = assay: Cytotoxicity against human SNB19 cells; procedure, shortened: as §1
MDA-MB-435 = assay: Cytotoxicity against human MDA-MB-435 cells; procedure, shortened: as §1
[8] = Cytotoxicity against human UACC62 cells; procedure, shortened: as §2
DU-145 = assay: Cytotoxicity against human DU145 cells; procedure, shortened: as §1
SN12C = assay: Cytotoxicity against human SN12C cells; procedure, shortened: as §1
M14 = assay: Cytotoxicity against human M14 cells; procedure, shortened: as §1
KM12 = assay: Cytotoxicity against human KM12 cells; procedure, shortened: as §1
[9] = read-out: pLC50 (the source's name) (converted)

COc1cc(/C=C/c2cc(O)c3c(C/C=C(\C)CCC=C(C)C)c[nH]c3c2)cc2c1O[C@]1(C)CC[C@@H](O)C(C)(C)[C@H]1C2
GI50 (CCRF-CEM): 0.724 µM
CC50 (CCRF-CEM; [9]): > 100 µM
TGI (CCRF-CEM; read-out: pTGI (converted)): > 100 µM
GI50 ([1]; OVCAR-3): 33.9 µM
CC50 ([1]; OVCAR-3, read-out: pLC50 (the source's name) (converted)): > 100 µM
TGI ([1]; OVCAR-3, read-out: pTGI (converted)): > 100 µM
GI50 (K562): 0.417 µM
CC50 (K562; [9]): > 100 µM
TGI (K562; read-out: pTGI (converted)): 8.71 µM
GI50 (SK-OV-3): 5.13 µM
LC50 (SK-OV-3): > 100 µM
TGI (SK-OV-3; read-out: pTGI (converted)): > 100 µM
GI50 (MCF7): 0.617 µM
LC50 (MCF7): 8.51 µM
TGI (MCF7; read-out: pTGI (converted)): 2.45 µM
GI50 (SR): 0.55 µM
CC50 (SR; [9]): > 100 µM
TGI (SR; read-out: pTGI (converted)): 29.5 µM
GI50 (RXF 393): 0.0661 µM
LC50 (RXF 393): 3.63 µM
TGI (RXF 393; read-out: pTGI (converted)): 0.309 µM
GI50 (SK-MEL-2): 0.871 µM
CC50 (SK-MEL-2; [9]): > 100 µM
TGI (SK-MEL-2; read-out: pTGI (converted)): 18.2 µM
GI50 (BT-549): 0.525 µM
CC50 (BT-549; [9]): > 100 µM
TGI (BT-549; read-out: pTGI (converted)): > 100 µM
GI50 (MDA-MB-231): 1.1 µM
LC50 (MDA-MB-231): 85.1 µM
TGI (MDA-MB-231; read-out: pTGI (converted)): 6.31 µM
GI50 (NCI-H226): 24 µM
CC50 (NCI-H226; [9]): > 100 µM
TGI (NCI-H226; read-out: pTGI (converted)): > 100 µM
GI50 (T47D): 6.92 µM
CC50 (T47D; [9]): > 100 µM
TGI (T47D; read-out: pTGI (converted)): > 100 µM
GI50 (MOLT-4): 0.282 µM
CC50 (MOLT-4; [9]): > 100 µM
TGI (MOLT-4; read-out: pTGI (converted)): 2.51 µM
GI50 ([2]; OVCAR-8): 72.4 µM
CC50 ([2]; OVCAR-8, read-out: pLC50 (the source's name) (converted)): > 100 µM
TGI ([2]; OVCAR-8, read-out: pTGI (converted)): > 100 µM
GI50 [3]: 0.724 µM
CC50 [3, 9]: > 100 µM
TGI ([3]; read-out: pTGI (converted)): 4.47 µM
GI50 ([4]; OVCAR-5): 15.1 µM
CC50 ([4]; OVCAR-5, read-out: pLC50 (the source's name) (converted)): > 100 µM
TGI ([4]; OVCAR-5, read-out: pTGI (converted)): > 100 µM
GI50 [5]: 46.8 µM
CC50 [5, 9]: > 100 µM
TGI ([5]; read-out: pTGI (converted)): > 100 µM
GI50 (NCI-H460): 1.2 µM
CC50 (NCI-H460; [9]): 57.5 µM
TGI (NCI-H460; read-out: pTGI (converted)): 6.61 µM
GI50 (HL-60(TB)): 0.398 µM
CC50 (HL-60(TB); [9]): > 100 µM
TGI (HL-60(TB); read-out: pTGI (converted)): 12.3 µM
GI50 (HT-29): 0.219 µM
CC50 (HT-29; [9]): 20.4 µM
TGI (HT-29; read-out: pTGI (converted)): 1.66 µM
GI50 (NCI-H23): 2.45 µM
CC50 (NCI-H23; [9]): > 100 µM
TGI (NCI-H23; read-out: pTGI (converted)): 24.5 µM
GI50 ([6]; UO-31): 0.933 µM
LC50 ([6]; UO-31): 8.91 µM
TGI ([6]; UO-31, read-out: pTGI (converted)): 2.95 µM
GI50 (NCI-H322M): 60.3 µM
CC50 (NCI-H322M; [9]): > 100 µM
TGI (NCI-H322M; read-out: pTGI (converted)): > 100 µM
GI50 (PC-3): 0.457 µM
LC50 (PC-3): > 100 µM
TGI (PC-3; read-out: pTGI (converted)): 24.5 µM
GI50 (A498): 1.2 µM
CC50 (A498; [9]): > 100 µM
TGI (A498; read-out: pTGI (converted)): 9.77 µM
GI50 (SF-295; read-out: GI50): 0.11 µM
GI50 (SF-295; read-out: pGI50 (converted)): 0.112 µM
CC50 (SF-295; [9]): 2.88 µM
TGI (SF-295; read-out: pTGI (converted)): 0.417 µM
GI50 (786-0): 0.0468 µM
LC50 (concentration killing 50% of cells) (786-0): 5.62 µM
TGI (786-0; read-out: pTGI (converted)): 1.12 µM
GI50 (SF-539): 0.229 µM
CC50 (SF-539; [9]): 6.03 µM
TGI (SF-539; read-out: pTGI (converted)): 1.45 µM
GI50 (U-251): 0.603 µM
CC50 (U-251; [9]): > 100 µM
TGI (U-251; read-out: pTGI (converted)): > 100 µM
GI50 (SF-268): 2.75 µM
CC50 (SF-268; [9]): > 100 µM
TGI (SF-268; read-out: pTGI (converted)): > 100 µM
GI50 (ACHN): 7.24 µM
LC50 (concentration killing 50% of cells) (ACHN): > 100 µM
TGI (ACHN; read-out: pTGI (converted)): > 100 µM
GI50 ([7]; UACC-257): 9.12 µM
CC50 ([7]; UACC-257, read-out: pLC50 (the source's name) (converted)): > 100 µM
TGI ([7]; UACC-257, read-out: pTGI (converted)): 49 µM
GI50 (SNB-75): 0.245 µM
CC50 (SNB-75; [9]): > 100 µM
TGI (SNB-75; read-out: pTGI (converted)): 3.63 µM
GI50 (HCC 2998): 4.9 µM
CC50 (HCC 2998; [9]): > 100 µM
TGI (HCC 2998; read-out: pTGI (converted)): 36.3 µM
GI50 (MDA-MB-468): 2 µM
LC50 (MDA-MB-468): > 100 µM
TGI (MDA-MB-468; read-out: pTGI (converted)): 44.7 µM
GI50 (SK-MEL-5): 1.07 µM
CC50 (SK-MEL-5; [9]): 5.37 µM
TGI (SK-MEL-5; read-out: pTGI (converted)): 2.4 µM
GI50 (SNB-19): 2.45 µM
CC50 (SNB-19; [9]): > 100 µM
TGI (SNB-19; read-out: pTGI (converted)): > 100 µM
GI50 (MDA-MB-435): 4.07 µM
CC50 (MDA-MB-435; [9]): > 100 µM
TGI (MDA-MB-435; read-out: pTGI (converted)): > 100 µM
GI50 ([8]; UACC-62): 1.26 µM
CC50 ([8]; UACC-62, read-out: pLC50 (the source's name) (converted)): > 100 µM
TGI ([8]; UACC-62, read-out: pTGI (converted)): 4.68 µM
GI50 (DU-145): 5.37 µM
LC50 (50% lethal concentration) (DU-145): > 100 µM
TGI (DU-145; read-out: pTGI (converted)): > 100 µM
GI50 (SN12C): 60.3 µM
LC50 (SN12C): > 100 µM
TGI (SN12C; read-out: pTGI (converted)): > 100 µM
GI50 (M14): 2 µM
CC50 (M14; [9]): > 100 µM
TGI (M14; read-out: pTGI (converted)): 11.2 µM
GI50 (KM12): 0.525 µM
CC50 (KM12; [9]): 5.37 µM
TGI (KM12; read-out: pTGI (converted)): 1.78 µM
